Measurements: ChEMBL document CHEMBL4680235, “Structure-based discovery of novel 4-(2-fluorophenoxy)quinoline derivatives as c-Met inhibitors using isocyanide-involved multicomponent reactions” (Eur J Med Chem, 2020)

Columns and labels:
[1] = system: HT-29; test: Antiproliferative activity against human HT-29 cells assessed as reduction in cell viability measured after 72 hrs by MTT assay; details: HT-29, 72 h
[2] = biological target: Mast/stem cell growth factor receptor Kit (Homo sapiens, UniProt P10721); test: Inhibition of c-Kit (unknown origin)
Sequence of Mast/stem cell growth factor receptor Kit (P10721 whole entry): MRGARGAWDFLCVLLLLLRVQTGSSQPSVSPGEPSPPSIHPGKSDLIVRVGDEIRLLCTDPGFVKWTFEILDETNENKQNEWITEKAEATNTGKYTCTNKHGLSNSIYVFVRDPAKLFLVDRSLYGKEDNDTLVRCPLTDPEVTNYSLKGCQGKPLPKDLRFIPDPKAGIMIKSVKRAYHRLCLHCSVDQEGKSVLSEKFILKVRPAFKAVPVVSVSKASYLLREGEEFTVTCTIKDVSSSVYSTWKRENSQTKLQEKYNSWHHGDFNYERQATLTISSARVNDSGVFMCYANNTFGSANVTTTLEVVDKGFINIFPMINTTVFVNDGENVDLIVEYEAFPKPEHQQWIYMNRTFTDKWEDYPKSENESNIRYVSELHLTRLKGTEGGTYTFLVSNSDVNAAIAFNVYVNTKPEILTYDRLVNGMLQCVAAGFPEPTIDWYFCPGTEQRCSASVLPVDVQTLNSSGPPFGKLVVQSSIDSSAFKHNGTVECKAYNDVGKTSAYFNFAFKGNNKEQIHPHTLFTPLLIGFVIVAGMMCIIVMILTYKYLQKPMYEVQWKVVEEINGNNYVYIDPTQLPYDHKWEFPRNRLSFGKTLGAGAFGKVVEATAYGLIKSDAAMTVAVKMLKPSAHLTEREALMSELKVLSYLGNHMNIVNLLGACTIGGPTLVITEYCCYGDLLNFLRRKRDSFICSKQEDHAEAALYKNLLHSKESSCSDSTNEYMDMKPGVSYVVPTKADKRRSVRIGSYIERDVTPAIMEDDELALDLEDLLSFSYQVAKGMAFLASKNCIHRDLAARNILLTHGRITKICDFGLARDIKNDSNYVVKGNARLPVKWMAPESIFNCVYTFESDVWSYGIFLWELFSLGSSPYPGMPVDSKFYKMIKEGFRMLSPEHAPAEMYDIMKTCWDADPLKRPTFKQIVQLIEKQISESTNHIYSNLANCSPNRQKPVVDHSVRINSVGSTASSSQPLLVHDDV
Outline: (§1)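 HTRF kinase assay with purified kinase protein on preloaded poly(Glu,Tyr) 4:1 substrate, 20 mg/mL. ATP at 10 mM (solution added) in buffer of 50 mM HEPES pH 7.0 with DTT, MgCl₂, MnCl₂ and 0.1% NaN₃. Compounds diluted in 1% DMSO. Reaction ran 30 min at 25 °C. Percent inhibition computed against no-enzyme (min) and full-activity (max) wells. IC50 taken from the inhibition curves.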

[3] = biological target: Hepatocyte growth factor receptor (Homo sapiens, UniProt P08581); test: Inhibition of c-MET (unknown origin) using poly (Glu, Tyr) 4:1 as substrate measured after 30 mins by HTRF assay
Sequence of Hepatocyte growth factor receptor (P08581 whole entry): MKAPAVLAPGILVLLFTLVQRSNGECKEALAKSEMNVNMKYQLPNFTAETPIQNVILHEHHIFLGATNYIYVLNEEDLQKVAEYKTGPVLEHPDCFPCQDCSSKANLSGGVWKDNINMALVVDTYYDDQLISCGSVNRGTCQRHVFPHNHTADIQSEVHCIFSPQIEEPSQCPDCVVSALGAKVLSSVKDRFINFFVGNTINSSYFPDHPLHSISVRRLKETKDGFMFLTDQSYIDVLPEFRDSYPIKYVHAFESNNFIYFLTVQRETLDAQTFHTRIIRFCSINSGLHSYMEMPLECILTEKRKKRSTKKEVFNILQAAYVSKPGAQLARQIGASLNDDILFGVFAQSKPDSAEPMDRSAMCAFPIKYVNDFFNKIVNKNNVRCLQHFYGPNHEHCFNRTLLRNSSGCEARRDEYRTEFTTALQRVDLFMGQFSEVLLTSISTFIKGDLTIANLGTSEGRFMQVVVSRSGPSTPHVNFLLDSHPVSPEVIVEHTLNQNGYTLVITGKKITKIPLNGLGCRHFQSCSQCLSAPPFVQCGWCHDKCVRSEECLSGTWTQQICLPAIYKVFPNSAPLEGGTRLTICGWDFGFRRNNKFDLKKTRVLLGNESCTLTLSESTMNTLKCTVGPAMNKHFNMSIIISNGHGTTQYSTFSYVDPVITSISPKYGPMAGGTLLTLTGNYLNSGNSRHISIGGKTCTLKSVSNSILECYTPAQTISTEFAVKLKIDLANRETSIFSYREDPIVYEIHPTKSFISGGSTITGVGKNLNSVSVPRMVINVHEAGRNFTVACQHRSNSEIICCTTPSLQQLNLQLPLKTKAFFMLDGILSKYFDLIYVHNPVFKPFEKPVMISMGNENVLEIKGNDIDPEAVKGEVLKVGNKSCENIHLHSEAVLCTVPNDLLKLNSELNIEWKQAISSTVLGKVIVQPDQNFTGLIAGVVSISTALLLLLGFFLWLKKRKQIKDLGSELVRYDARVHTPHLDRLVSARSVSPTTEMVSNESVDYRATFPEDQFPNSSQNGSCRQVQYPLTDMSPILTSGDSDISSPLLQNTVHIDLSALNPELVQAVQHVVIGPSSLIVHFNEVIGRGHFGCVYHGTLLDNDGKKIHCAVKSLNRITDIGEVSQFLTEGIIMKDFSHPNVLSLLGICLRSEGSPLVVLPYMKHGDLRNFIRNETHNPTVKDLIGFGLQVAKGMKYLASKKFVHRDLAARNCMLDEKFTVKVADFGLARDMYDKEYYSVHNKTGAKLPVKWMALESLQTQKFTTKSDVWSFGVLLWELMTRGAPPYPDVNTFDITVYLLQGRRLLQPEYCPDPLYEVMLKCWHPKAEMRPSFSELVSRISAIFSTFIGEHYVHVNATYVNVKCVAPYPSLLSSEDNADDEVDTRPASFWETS

[4] = system: NCI-H460; test: Antiproliferative activity against human NCI-H460 cells assessed as reduction in cell viability measured after 72 hrs by MTT assay; details: NCI-H460, 72 h
[5] = biological target: Epidermal growth factor receptor (Homo sapiens, UniProt P00533); test: Inhibition of EGFR (unknown origin); outline: as §1
[6] = biological target: Vascular endothelial growth factor receptor 3 (Homo sapiens, UniProt P35916); test: Inhibition of Flt4 (unknown origin); outline: as §1
[7] = system: MKN-45; test: Antiproliferative activity against human MKN-45 cells assessed as reduction in cell viability measured after 72 hrs by MTT assay; details: MKN-45, 72 h
[8] = biological target: Vascular endothelial growth factor receptor 2 (Homo sapiens, UniProt P35968); test: Inhibition of VEGFR2 (unknown origin)
Sequence of Vascular endothelial growth factor receptor 2 (P35968 whole entry): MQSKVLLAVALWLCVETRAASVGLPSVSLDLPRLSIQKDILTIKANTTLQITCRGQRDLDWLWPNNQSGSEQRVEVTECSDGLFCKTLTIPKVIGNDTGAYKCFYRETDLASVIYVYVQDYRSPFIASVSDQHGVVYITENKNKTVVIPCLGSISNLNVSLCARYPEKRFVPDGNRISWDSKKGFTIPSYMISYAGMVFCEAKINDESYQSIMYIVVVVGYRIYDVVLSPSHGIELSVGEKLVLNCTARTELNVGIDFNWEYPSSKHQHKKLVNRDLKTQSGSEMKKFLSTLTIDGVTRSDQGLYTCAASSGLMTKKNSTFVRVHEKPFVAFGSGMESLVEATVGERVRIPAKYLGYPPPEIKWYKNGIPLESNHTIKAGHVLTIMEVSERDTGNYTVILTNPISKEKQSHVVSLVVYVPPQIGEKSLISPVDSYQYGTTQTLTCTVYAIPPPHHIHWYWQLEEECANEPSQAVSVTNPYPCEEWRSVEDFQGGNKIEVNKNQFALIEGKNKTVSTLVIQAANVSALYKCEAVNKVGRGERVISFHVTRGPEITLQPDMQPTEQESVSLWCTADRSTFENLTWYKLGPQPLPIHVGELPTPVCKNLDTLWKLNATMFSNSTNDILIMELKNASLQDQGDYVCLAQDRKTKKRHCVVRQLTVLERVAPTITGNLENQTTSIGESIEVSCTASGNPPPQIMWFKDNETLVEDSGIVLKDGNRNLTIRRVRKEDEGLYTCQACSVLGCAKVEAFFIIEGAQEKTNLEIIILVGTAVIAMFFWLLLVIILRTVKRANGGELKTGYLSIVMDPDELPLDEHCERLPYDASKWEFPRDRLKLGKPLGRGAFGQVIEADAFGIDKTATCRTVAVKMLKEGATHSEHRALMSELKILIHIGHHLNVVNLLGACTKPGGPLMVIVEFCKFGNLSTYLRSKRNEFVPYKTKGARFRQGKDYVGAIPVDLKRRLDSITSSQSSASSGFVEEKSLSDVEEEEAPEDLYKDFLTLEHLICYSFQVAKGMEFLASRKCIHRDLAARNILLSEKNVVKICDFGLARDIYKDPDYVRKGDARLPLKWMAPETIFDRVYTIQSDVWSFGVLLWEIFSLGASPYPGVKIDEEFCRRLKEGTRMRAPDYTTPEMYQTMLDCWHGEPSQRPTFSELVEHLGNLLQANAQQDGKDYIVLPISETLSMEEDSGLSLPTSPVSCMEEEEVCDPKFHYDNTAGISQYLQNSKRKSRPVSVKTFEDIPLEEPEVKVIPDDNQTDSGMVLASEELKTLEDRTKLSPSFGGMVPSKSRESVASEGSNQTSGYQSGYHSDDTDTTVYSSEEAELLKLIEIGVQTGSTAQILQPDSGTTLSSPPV

[9] = system: HT-29; test: Potency index, ratio of foretinib IC50 to test compound IC50 for antiproliferative activity against human HT-29 cells; format: functional
[10] = biological target: T1, Receptor-type tyrosine-protein kinase FLT3 (Homo sapiens, UniProt P36888); test: Inhibition of FLT3 (unknown origin)
T1 sequence (P36888 whole entry): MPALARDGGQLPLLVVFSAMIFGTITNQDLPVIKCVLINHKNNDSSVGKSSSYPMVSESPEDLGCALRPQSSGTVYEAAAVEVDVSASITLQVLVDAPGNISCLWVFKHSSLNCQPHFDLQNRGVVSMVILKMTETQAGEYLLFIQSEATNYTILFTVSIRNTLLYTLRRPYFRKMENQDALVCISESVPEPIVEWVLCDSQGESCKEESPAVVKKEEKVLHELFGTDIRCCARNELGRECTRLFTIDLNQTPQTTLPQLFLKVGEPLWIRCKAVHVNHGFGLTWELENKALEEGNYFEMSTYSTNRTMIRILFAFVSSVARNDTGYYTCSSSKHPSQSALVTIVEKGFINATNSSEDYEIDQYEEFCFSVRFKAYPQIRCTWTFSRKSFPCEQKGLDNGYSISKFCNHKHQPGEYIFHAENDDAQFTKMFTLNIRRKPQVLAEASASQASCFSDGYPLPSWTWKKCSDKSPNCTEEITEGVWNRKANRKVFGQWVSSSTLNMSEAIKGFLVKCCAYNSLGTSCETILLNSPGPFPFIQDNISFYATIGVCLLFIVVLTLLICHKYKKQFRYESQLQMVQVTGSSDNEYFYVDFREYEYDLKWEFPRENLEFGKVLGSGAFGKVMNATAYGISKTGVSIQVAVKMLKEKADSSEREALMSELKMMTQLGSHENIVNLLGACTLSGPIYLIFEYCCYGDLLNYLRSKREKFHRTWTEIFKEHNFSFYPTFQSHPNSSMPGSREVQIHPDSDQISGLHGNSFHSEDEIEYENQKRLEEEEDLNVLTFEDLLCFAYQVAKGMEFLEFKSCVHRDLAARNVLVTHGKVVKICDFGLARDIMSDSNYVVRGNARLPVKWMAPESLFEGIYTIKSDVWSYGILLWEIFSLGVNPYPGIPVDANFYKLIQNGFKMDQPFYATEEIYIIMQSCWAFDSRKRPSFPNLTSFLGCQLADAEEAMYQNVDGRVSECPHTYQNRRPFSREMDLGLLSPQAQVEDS

[11] = system: MDA-MB-231; test: Potency index, ratio of foretinib IC50 to test compound IC50 for antiproliferative activity against human MDA-MB-231 cells; format: functional
[12] = system: MDA-MB-231; test: Antiproliferative activity against human MDA-MB-231 cells assessed as reduction in cell viability measured after 72 hrs by MTT assay; details: MDA-MB-231, 72 h
[13] = biological target: Macrophage-stimulating protein receptor (Homo sapiens, UniProt Q04912); test: Inhibition of Ron (unknown origin); outline: as §1
Sequence of Macrophage-stimulating protein receptor (Q04912 25-304 limits assumed): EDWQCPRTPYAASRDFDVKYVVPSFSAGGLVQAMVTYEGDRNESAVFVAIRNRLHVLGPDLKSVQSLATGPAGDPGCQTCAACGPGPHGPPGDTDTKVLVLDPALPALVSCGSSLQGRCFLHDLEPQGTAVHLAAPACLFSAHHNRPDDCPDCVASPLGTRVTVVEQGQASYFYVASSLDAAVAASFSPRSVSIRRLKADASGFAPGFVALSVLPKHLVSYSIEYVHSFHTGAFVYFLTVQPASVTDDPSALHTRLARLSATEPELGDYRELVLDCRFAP
Sequence of Macrophage-stimulating protein receptor (Q04912 310-1400 limits assumed): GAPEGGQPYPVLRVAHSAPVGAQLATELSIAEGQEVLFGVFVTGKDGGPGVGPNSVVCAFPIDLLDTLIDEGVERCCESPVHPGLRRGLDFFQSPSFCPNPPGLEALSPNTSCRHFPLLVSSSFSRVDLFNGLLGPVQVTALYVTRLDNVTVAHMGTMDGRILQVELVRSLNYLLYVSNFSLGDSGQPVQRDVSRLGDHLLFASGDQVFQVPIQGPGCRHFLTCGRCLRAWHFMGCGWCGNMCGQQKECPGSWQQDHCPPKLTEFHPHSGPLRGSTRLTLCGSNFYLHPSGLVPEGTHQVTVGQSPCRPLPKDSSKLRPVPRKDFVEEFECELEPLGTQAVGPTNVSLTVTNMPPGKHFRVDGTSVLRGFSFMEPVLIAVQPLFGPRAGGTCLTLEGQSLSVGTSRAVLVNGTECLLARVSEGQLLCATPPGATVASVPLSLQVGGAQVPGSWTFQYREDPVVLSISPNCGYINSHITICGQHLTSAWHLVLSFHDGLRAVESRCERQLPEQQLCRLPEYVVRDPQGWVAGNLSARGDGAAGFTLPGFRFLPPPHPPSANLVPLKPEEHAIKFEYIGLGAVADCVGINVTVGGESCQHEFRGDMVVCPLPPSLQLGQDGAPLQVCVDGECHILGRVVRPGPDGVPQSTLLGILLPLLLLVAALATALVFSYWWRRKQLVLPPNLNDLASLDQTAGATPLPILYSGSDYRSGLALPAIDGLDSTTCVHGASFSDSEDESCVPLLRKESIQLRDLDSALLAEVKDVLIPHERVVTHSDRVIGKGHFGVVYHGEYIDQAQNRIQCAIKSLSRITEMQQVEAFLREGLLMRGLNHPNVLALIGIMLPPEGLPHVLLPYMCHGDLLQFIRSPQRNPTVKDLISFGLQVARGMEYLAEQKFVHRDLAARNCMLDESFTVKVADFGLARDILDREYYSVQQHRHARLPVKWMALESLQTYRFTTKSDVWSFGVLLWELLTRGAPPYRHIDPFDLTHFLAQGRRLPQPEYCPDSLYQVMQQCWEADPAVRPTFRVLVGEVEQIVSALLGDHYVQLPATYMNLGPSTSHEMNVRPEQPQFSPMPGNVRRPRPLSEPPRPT

[14] = system: NCI-H460; test: Potency index, ratio of foretinib IC50 to test compound IC50 for antiproliferative activity against human NCI-H460 cells; format: functional
[15] = system: NCI-H460; test: Antiproliferative activity against human NCI-H460 cells assessed as reduction in cell viability hrs by MTT assay; format: functional, cell-based; details: TDE = time-dependent effect

| SMILES | IC50 [1] | IC50 [4] | IC50 [7] | IC50 [12] | also measured |
| --- | --- | --- | --- | --- | --- |
| CCCC(OC(=O)c1ccccc1)C(=O)Nc1ccc(Oc2ccnc3cc(OC)c(OC)cc23)c(F)c1 (stereo unspecified) | 1240 nM | 890 nM | 1870 nM | 2480 nM | – |
| COc1cc2nccc(Oc3ccc(NC(=O)C(OC(=O)c4cccs4)C(C)(C)C)cc3F)c2cc1OC (stereo unspecified) | 1260 nM | 960 nM | 1700 nM | 1890 nM | – |
| COc1cc2nccc(Oc3ccc(NC(=O)C(OC(=O)c4cc(OC)c(OC)c(OC)c4)C(C)(C)C)cc3F)c2cc1OC (stereo unspecified) | 3030 nM | 2700 nM | 3870 nM | 4920 nM | – |
| COc1cc2nccc(Oc3ccc(NC(=O)C(OC(=O)c4ccc(C(C)(C)C)cc4)C(C)(C)C)cc3F)c2cc1OC (stereo unspecified) | 2450 nM | 2060 nM | 3950 nM | 4450 nM | – |
| COc1cc2nccc(Oc3ccc(NC(=O)C(C)OC(=O)c4cccs4)cc3F)c2cc1OC (stereo unspecified) | 4020 nM | 2460 nM | 6390 nM | 8240 nM | – |
| COc1cc2nccc(Oc3ccc(NC(=O)[C@H](OC(=O)c4ccc(F)cc4)C(C)(C)C)cc3F)c2cc1OC | – | – | – | – | IC50 [3]: 2.56 nM |
| COc1cc2nccc(Oc3ccc(NC(=O)C(OC(=O)c4ccc(C(F)(F)F)cc4)C(C)(C)C)cc3F)c2cc1OC (stereo unspecified) | 2160 nM | 1840 nM | 2870 nM | 3520 nM | – |
| COc1cc2nccc(Oc3ccc(NC(=O)C(N(C(=O)c4ccc(F)cc4)c4ccccc4)C(C)(C)C)cc3F)c2cc1OC (stereo unspecified) | 9270 nM | 7560 nM | 11500 nM | 14000 nM | – |
| COc1cc2nccc(Oc3ccc(NC(=O)C(OC(=O)c4ccccc4)c4ccccc4)cc3F)c2cc1OC (stereo unspecified) | 25600 nM | 22400 nM | – | – | – |
| COc1cc2nccc(Oc3ccc(NC(=O)C(C)OC(=O)c4ccc5ccccc5c4)cc3F)c2cc1OC (stereo unspecified) | 11600 nM | 9430 nM | 15600 nM | 13300 nM | – |
| COc1ccc(C(=O)OC(C(=O)Nc2ccc(Oc3ccnc4cc(OC)c(OC)cc34)c(F)c2)C(C)(C)C)cc1 (stereo unspecified) | 1540 nM | 1250 nM | 1860 nM | 2580 nM | – |
| COc1cc2nccc(Oc3ccc(NC(=O)C(OC(=O)c4ccccc4)C4CCCCC4)cc3F)c2cc1OC (stereo unspecified) | 15600 nM | 10300 nM | 20500 nM | 18000 nM | – |
| COc1cc2nccc(Oc3ccc(NC(=O)C(N(C(=O)c4ccc(F)cc4)C4CCCCC4)C(C)(C)C)cc3F)c2cc1OC (stereo unspecified) | 5350 nM | 4340 nM | 6650 nM | 8480 nM | – |
| COc1cc2nccc(Oc3ccc(NC(=O)C(N(C(=O)c4ccc(F)cc4)c4ccc(F)cc4)C(C)(C)C)cc3F)c2cc1OC (stereo unspecified) | 10200 nM | 8420 nM | 12400 nM | 14800 nM | – |
| COc1cc2nccc(Oc3ccc(NC(=O)C(OC(=O)c4ccc5ccccc5c4)C(C)(C)C)cc3F)c2cc1OC (stereo unspecified) | 4380 nM | 3340 nM | – | 6750 nM | – |
| COc1cc2nccc(Oc3ccc(NC(=O)C(C)OC(=O)C4CCCC4)cc3F)c2cc1OC (stereo unspecified) | 24600 nM | 15200 nM | 28200 nM | – | – |
| COc1cc2nccc(Oc3ccc(NC(=O)C(N(C(=O)c4ccc(F)cc4)C(C)(C)C)C(C)(C)C)cc3F)c2cc1OC (stereo unspecified) | 1450 nM | 1300 nM | 1580 nM | 1700 nM | – |
| COc1ccc(N(C(=O)c2ccc(F)cc2)C(C(=O)Nc2ccc(Oc3ccnc4cc(OC)c(OC)cc34)c(F)c2)C(C)(C)C)cc1OC (stereo unspecified) | 6210 nM | 6420 nM | 7520 nM | 8870 nM | – |
| COc1cc2nccc(Oc3ccc(NC(=O)[C@@H](OC(=O)c4ccc(F)cc4)C(C)(C)C)cc3F)c2cc1OC | – | – | – | – | IC50 [3]: 2.49 nM |
| COc1cc2nccc(Oc3ccc(NC(=O)C(C)OC(=O)c4ccccc4)cc3F)c2cc1OC (stereo unspecified) | 1920 nM | 1290 nM | 2390 nM | 3210 nM | – |
| COc1cc2nccc(Oc3ccc(NC(=O)C(OC(=O)C4CCCC4)C(C)(C)C)cc3F)c2cc1OC (stereo unspecified) | 9270 nM | 11600 nM | 11500 nM | 14000 nM | – |
| COc1cc2nccc(Oc3ccc(NC(=O)C(OC(=O)c4ccco4)C(C)(C)C)cc3F)c2cc1OC (stereo unspecified) | 2960 nM | 2680 nM | – | 3560 nM | – |

Further lines, with some results ahead:

| IC50 [1] | IC50 [4] | IC50 [7] | IC50 [12] | SMILES | also measured |
| --- | --- | --- | --- | --- | --- |
| 200 nM | 140 nM | 260 nM | 420 nM | COc1cc2nccc(Oc3ccc(NC(=O)C(OC(=O)c4ccc(F)cc4)C(C)(C)C)cc3F)c2cc1OC (racemic) | IC50 [2]: 4.42 nM; IC50 [3]: 2.43 nM; IC50 [5]: > 10000 nM; IC50 [6]: 540 nM; IC50 [8]: 295 nM; Ratio IC50 [9]: 1.3; IC50 [10]: 6.15 nM; Ratio IC50 [11]: 1.6; IC50 [13]: 18.6 nM; Ratio IC50 [14]: 1.7; Activity [15]: Tde |
| 240 nM | 210 nM | 380 nM | 440 nM | COc1cc2nccc(Oc3ccc(NC(=O)C(OC(=O)c4ccccc4F)C(C)(C)C)cc3F)c2cc1OC (stereo unspecified) | – |
| 300 nM | 260 nM | 540 nM | 490 nM | COc1cc2nccc(Oc3ccc(NC(=O)C(OC(=O)c4cccc(F)c4)C(C)(C)C)cc3F)c2cc1OC (stereo unspecified) | – |
| 520 nM | 470 nM | 680 nM | 860 nM | CCCCN(C(=O)c1ccc(F)cc1)C(C(=O)Nc1ccc(Oc2ccnc3cc(OC)c(OC)cc23)c(F)c1)C(C)(C)C (stereo unspecified) | – |
| 290 nM | 220 nM | 460 nM | 760 nM | COc1cc2nccc(Oc3ccc(NC(=O)C(OC(=O)c4ccccc4Cl)C(C)(C)C)cc3F)c2cc1OC (stereo unspecified) | – |
| 240 nM | 200 nM | 320 nM | 480 nM | COc1cc2nccc(Oc3ccc(NC(=O)C(OC(=O)c4ccc(Cl)cc4)C(C)(C)C)cc3F)c2cc1OC (stereo unspecified) | – |
| 440 nM | 380 nM | 650 nM | 960 nM | COc1cc2nccc(Oc3ccc(NC(=O)C(NC(=O)c4ccc(F)cc4)C(C)(C)C)cc3F)c2cc1OC (stereo unspecified) | – |
| 900 nM | 780 nM | 1120 nM | 1560 nM | COc1cc2nccc(Oc3ccc(NC(=O)C(OC(=O)c4ccc(Cl)c(Cl)c4)C(C)(C)C)cc3F)c2cc1OC (stereo unspecified) | – |
| 850 nM | 780 nM | 1080 nM | 1420 nM | COc1cc2nccc(Oc3ccc(NC(=O)C(OC(=O)c4ccc(C)cc4)C(C)(C)C)cc3F)c2cc1OC (stereo unspecified) | – |
| 450 nM | 400 nM | 560 nM | 650 nM | COc1cc2nccc(Oc3ccc(NC(=O)C(OC(=O)c4ccccc4)C(C)(C)C)cc3F)c2cc1OC (stereo unspecified) | – |
| 390 nM | 310 nM | 600 nM | 860 nM | COc1cc2nccc(Oc3ccc(NC(=O)C(OC(=O)c4cccc(Cl)c4)C(C)(C)C)cc3F)c2cc1OC (stereo unspecified) | – |
| 560 nM | 480 nM | 750 nM | 900 nM | COc1cc2nccc(Oc3ccc(NC(=O)C(OC(=O)c4ccc(Br)cc4)C(C)(C)C)cc3F)c2cc1OC (stereo unspecified) | – |
